pIC50: −log10 of the molar value.
What was measured:
[1] = target: Genome polyprotein (West Nile virus, UniProt P06935); test: Inhibition of WNV NS2B-NS3 protease by fluorescence assay
How it was run: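 Recombinant WNV NS2B-NS3 proteinase (10 nM, active-site titrated against aprotinin) preincubated 60 min at 18 °C with increasing inhibitor concentrations in 10 mM Tris-HCl pH 8.0, 20% glycerol, 0.005% Brij 35. Pyr-RTKR-AMC substrate at 25 μM; initial velocities read continuously at ex 360/em 465 nm. Triplicates; IC50 derived.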

[2] = Aqueous stability assessed as half life at pH 8.0 buffer; type: physicochemical
How it was run: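 Compound held in pH 8 buffer; remaining amount followed over time by LC/MS to give half-life.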

Chain of Genome polyprotein (P06935 1371-1501 limits assumed): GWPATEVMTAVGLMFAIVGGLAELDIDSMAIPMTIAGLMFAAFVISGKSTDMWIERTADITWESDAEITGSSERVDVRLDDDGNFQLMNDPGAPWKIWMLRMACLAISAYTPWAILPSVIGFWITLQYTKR
Chain of Genome polyprotein (P06935 1502-2120 limits assumed): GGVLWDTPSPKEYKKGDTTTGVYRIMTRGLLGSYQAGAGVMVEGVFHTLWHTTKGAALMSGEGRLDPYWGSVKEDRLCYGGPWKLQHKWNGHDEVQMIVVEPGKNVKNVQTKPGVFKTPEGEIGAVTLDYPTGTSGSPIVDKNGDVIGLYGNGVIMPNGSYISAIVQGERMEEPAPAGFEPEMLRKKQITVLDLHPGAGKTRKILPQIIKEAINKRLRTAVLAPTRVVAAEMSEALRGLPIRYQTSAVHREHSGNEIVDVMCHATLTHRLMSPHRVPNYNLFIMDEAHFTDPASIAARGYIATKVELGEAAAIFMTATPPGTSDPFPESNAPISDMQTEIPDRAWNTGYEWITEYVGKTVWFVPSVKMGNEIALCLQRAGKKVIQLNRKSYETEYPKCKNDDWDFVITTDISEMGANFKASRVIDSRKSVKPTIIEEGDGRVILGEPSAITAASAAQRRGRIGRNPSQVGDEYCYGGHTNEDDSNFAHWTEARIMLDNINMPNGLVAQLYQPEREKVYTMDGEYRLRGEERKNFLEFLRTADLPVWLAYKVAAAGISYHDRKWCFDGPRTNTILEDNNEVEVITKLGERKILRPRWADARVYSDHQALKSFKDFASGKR

## COc1ccc(Cn2nc(C)cc2CC(=O)c2c(F)cccc2F)cc1
[1]
  pIC50: 4.62

## COc1ccc(S(=O)(=O)n2nc(OC(=O)c3ccc(F)cc3F)cc2N)cc1
[2]
  t1/2: 7.5 h
[1]
  pIC50: 5.71

## COc1ccc(Cn2nc(C)cc2CC(=O)c2ccccc2)cc1
[1]
  pIC50: < 4.00

## COc1ccc(S(=O)(=O)n2nc(OC(=O)c3ccccc3[N+](=O)[O-])cc2N)cc1
[1]
  pIC50: < 4.00

## COc1ccc(S(=O)(=O)n2nc(C)cc2NC(=O)c2ccccc2)cc1
[2]
  t1/2: 1.25 h
[1]
  pIC50: 5.04

## COc1ccc(S(=O)(=O)n2nc(OC(=O)c3c(F)ccc(C)c3F)cc2N)cc1
[2]
  t1/2: 2.5 h
[1]
  pIC50: 5.37

## COc1ccc(Cn2nc(C)cc2CC(O)c2ccccc2)cc1 (stereo not given)
[1]
  pIC50: < 4.00

## COc1ccc(S(=O)(=O)n2nc(OC(=O)c3sccc3Cl)cc2N)cc1
[1]
  pIC50: 5.91

## COc1ccc(S(=O)(=O)n2nc(OC(=O)c3c(F)cccc3F)cc2N)cc1
[2]
  t1/2: 1.5 h
[1]
  pIC50: 6.51

## Cc1cc(NC(=O)c2ccccc2)n(-c2ccccc2)n1
[2]
  t1/2: > 96 h
[1]
  pIC50: 4.80

## Cc1cc(OC(=O)c2c(F)cccc2F)n(Cc2ccccc2)n1
[1]
  pIC50: 5.09

## COc1ccc(S(=O)(=O)n2nc(OC(=O)c3sccc3C)cc2N)cc1
[1]
  pIC50: 5.30

## COc1ccc(S(=O)(=O)n2nc(OC(=O)c3ccccc3C)cc2N)cc1
[1]
  pIC50: 5.45

## COc1ccc(Cn2nc(C)cc2OC(=O)c2c(F)cccc2F)cc1
[2]
  t1/2: 1.5 h
[1]
  pIC50: 5.06

## COc1ccc(S(=O)(=O)n2nc(OC(=O)c3c(F)c(F)c(C)c(F)c3F)cc2N)cc1
[1]
  pIC50: 4.97

## COc1ccc(Cn2nc(C)cc2OC(=O)c2ccccc2)cc1
[2]
  t1/2: 15 h
[1]
  pIC50: 5.39

## COc1ccc(S(=O)(=O)n2nc(OC(=O)c3c(F)cc(F)cc3F)cc2N)cc1
[2]
  t1/2: 4.25 h
[1]
  pIC50: 5.74

## COc1ccc(S(=O)(=O)n2nc(OC(=O)c3cccc(C(F)(F)F)c3F)cc2N)cc1
[1]
  pIC50: 4.34

## COc1ccc(S(=O)(=O)n2nc(OC(=O)c3c(Cl)cccc3Cl)cc2N)cc1
[2]
  t1/2: 5 h
[1]
  pIC50: < 4.00

## COc1ccc(S(=O)(=O)n2nc(OC(=O)c3ccccc3OC)cc2N)cc1
[1]
  pIC50: < 4.00

## COc1ccc(S(=O)(=O)n2nc(OC(=O)c3c(F)ccc(F)c3F)cc2N)cc1
[2]
  t1/2: 1.5 h
[1]
  pIC50: 6.01

## COc1ccc(S(=O)(=O)n2nc(OC(=O)c3ccc(F)c(F)c3F)cc2N)cc1
[1]
  pIC50: 4.92

## COc1ccc(Cn2nc(C)cc2/C=C/c2c(F)cccc2F)cc1
[2]
  t1/2: 13 h
[1]
  pIC50: 4.86

## COc1ccc(Cn2nc(C)cc2CC(O)c2c(F)cccc2F)cc1 (stereo not given)
[1]
  pIC50: < 4.00

## COc1ccc(S(=O)(=O)n2nc(OC(=O)c3cc(F)ccc3F)cc2N)cc1
[1]
  pIC50: 5.31

## COc1ccc(Cn2nc(C)cc2CC(=O)c2ccccc2F)cc1
[1]
  pIC50: 4.41

## Cc1cc(OC(=O)c2c(F)ccc(C)c2F)n(Cc2ccccc2)n1
[1]
  pIC50: 5.03

## COc1ccc(S(=O)(=O)n2nc(OC(=O)c3cc(F)c(F)cc3F)cc2N)cc1
[1]
  pIC50: 4.58

## COc1ccc(Cn2nc(C)cc2OC(=O)c2c(F)ccc(C)c2F)cc1
[1]
  pIC50: 5.03
